Laboratory results from ChEMBL document CHEMBL5696442, “Discovery of type II inhibitors of TGFβ-activated kinase 1 (TAK1) and mitogen-activated protein kinase kinase kinase kinase 2 (MAP4K2)” (J Med Chem, 2015).

What was measured:
Assay type in all cases: cell-based
[1] = target: Wee1-like protein kinase (Homo sapiens) (UniProt P30291); experiment: Inhibition of Wee1 Lys2 labeling site in human A-375 cells at 0.5 uM by KiNativ Profiling analysis relative to control
[2] = target: Serine/threonine-protein kinase Nek7 (Homo sapiens) (UniProt Q8TDX7); experiment: Inhibition of NEK7 Lys2 labeling site in human A-375 cells at 0.5 uM by KiNativ Profiling analysis relative to control
Serine/threonine-protein kinase Nek7 (Homo sapiens), sequence (Q8TDX7 whole entry, looked up): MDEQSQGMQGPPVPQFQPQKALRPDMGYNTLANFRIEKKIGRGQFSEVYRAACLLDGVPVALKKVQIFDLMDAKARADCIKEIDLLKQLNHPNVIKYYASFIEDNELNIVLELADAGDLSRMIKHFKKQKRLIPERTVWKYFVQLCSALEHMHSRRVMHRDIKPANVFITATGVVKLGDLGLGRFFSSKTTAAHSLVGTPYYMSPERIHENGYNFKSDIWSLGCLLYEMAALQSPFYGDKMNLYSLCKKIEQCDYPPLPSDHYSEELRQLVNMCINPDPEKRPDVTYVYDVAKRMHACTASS

[3] = target: Serine/threonine-protein kinase 32C (Homo sapiens) (UniProt Q86UX6); experiment: Inhibition of YANK3 Lys2 labeling site in human A-375 cells at 5 uM by KiNativ Profiling analysis relative to control
[4] = target: Serine/threonine-protein kinase 25 (Homo sapiens) (UniProt O00506); experiment: Inhibition of YSK1 Lys2 labeling site in human A-375 cells at 0.05 uM by KiNativ Profiling analysis relative to control
Serine/threonine-protein kinase 25 (Homo sapiens), sequence (O00506 whole entry, looked up): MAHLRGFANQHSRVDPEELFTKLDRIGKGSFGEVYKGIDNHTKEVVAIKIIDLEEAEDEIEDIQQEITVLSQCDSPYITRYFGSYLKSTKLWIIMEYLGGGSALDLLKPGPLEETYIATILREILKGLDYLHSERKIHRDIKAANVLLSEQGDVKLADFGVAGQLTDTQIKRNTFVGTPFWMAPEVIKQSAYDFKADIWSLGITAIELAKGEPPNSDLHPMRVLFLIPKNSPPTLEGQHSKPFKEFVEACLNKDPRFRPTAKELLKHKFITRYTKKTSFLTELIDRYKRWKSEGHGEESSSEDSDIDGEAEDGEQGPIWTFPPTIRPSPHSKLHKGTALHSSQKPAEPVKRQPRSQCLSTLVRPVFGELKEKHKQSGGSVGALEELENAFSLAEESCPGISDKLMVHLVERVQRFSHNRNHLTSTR

[5] = target: Proto-oncogene tyrosine-protein kinase Src (Homo sapiens, UniProt P12931); experiment: Inhibition of SRC ACT labeling site in human A-375 cells at 0.5 uM by KiNativ Profiling analysis relative to control
Proto-oncogene tyrosine-protein kinase Src, sequence (P12931 2-536 limits assumed): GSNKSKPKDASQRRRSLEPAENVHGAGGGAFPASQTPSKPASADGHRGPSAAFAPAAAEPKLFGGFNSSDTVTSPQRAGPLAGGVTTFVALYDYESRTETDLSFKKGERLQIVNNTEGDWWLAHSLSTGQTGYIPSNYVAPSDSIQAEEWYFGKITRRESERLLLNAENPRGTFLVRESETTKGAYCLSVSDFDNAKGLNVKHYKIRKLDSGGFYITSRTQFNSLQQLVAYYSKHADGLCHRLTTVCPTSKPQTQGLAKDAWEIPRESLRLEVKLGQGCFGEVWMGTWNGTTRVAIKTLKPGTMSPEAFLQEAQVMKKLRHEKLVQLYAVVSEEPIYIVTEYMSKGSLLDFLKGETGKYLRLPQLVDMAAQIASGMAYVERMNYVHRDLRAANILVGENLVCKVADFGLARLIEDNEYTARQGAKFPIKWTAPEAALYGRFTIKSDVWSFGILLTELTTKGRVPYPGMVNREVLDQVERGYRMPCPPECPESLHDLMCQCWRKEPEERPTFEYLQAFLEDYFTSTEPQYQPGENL

[6] = target: Serine/threonine-protein kinase WNK3 (Homo sapiens) (UniProt Q9BYP7); experiment: Inhibition of Wnk3 Lys2 labeling site in human A-375 cells at 0.05 uM by KiNativ Profiling analysis relative to control
Serine/threonine-protein kinase WNK3 (Homo sapiens), sequence (Q9BYP7 whole entry): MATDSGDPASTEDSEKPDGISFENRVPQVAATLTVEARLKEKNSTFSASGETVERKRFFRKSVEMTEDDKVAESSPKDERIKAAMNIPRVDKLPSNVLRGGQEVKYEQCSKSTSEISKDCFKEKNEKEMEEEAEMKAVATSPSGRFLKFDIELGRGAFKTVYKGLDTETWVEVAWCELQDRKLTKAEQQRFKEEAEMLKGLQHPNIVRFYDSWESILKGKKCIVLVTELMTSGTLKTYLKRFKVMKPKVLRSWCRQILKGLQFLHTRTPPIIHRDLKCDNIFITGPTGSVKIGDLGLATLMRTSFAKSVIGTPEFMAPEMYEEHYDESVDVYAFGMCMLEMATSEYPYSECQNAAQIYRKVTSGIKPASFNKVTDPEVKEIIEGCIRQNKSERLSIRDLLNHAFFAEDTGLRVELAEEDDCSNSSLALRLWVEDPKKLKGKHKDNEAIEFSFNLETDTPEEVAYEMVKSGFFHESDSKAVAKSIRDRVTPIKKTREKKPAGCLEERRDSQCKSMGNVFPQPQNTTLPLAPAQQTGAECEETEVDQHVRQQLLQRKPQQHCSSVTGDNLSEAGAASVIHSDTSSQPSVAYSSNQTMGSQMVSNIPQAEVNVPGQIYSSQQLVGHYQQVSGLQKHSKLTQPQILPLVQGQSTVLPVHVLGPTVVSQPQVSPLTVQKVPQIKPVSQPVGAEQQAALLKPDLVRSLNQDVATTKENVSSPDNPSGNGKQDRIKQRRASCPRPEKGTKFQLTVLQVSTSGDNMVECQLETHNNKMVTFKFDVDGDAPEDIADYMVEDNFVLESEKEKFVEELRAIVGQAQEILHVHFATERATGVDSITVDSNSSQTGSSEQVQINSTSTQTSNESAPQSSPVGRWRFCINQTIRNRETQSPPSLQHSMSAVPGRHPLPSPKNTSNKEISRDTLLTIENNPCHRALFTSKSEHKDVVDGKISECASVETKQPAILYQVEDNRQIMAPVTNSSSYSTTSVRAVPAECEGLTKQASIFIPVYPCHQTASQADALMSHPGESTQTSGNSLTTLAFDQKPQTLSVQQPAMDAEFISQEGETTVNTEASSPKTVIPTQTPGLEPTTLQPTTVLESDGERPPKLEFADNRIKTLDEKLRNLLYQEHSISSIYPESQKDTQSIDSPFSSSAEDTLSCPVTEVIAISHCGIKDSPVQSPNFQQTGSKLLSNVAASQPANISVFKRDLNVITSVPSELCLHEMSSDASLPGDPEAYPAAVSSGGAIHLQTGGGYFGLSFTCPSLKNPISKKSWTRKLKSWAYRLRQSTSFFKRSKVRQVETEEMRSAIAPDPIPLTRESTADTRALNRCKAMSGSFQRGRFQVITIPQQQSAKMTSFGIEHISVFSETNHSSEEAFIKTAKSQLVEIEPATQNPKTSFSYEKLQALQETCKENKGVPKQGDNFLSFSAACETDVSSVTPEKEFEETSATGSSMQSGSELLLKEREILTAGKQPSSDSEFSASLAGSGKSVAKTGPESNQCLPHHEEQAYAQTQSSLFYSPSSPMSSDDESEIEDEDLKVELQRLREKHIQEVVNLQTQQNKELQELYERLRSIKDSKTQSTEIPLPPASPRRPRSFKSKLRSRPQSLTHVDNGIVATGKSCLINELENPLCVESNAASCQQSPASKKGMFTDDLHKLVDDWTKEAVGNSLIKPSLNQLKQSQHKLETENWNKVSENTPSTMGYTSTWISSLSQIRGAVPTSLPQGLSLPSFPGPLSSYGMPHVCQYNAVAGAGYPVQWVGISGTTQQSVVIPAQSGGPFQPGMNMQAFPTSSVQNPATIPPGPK

[7] = target: TRAF2 and NCK-interacting protein kinase (Homo sapiens) (UniProt Q9UKE5); experiment: Inhibition of ZC2/TNIK Lys2 labeling site in human A-375 cells at 0.05 uM by KiNativ Profiling analysis relative to control
TRAF2 and NCK-interacting protein kinase (Homo sapiens), sequence (Q9UKE5 whole entry, looked up): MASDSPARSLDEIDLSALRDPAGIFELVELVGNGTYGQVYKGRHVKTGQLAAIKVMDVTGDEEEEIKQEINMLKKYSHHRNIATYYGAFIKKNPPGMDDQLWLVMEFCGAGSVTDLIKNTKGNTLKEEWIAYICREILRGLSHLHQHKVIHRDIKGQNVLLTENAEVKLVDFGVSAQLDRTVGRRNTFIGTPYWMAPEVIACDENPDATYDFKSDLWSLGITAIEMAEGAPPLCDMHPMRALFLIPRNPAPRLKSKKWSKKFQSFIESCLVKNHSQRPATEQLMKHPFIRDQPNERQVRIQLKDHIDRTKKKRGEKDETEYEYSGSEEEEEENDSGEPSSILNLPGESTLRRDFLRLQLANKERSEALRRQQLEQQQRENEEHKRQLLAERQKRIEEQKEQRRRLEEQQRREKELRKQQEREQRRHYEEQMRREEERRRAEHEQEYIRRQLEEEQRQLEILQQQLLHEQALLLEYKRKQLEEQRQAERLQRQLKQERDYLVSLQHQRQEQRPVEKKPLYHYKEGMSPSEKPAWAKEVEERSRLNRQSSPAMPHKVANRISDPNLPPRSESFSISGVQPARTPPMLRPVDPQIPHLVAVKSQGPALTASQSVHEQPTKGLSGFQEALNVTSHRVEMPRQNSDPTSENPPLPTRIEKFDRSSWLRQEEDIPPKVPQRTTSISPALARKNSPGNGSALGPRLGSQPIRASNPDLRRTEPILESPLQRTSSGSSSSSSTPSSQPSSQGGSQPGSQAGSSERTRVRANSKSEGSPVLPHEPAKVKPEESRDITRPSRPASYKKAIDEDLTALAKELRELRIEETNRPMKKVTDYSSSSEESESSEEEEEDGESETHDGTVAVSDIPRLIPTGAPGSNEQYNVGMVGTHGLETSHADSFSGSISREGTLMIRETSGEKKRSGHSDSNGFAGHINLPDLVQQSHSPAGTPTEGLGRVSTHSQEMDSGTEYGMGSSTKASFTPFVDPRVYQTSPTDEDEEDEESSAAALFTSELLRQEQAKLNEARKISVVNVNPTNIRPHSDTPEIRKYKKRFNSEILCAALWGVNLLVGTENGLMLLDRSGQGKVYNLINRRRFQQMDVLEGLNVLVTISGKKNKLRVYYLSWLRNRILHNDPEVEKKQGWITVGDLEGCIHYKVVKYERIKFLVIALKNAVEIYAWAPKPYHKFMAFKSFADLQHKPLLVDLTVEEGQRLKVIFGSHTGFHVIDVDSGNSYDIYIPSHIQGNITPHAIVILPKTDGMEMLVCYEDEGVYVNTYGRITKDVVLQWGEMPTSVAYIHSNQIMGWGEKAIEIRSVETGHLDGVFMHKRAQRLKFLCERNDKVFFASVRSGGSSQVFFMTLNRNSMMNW

[8] = target: Cyclin-dependent kinase 1 (Homo sapiens) (UniProt P06493); experiment: Inhibition of CDC2 Lys2 labeling site harbouring DLKPQNLLIDDKGTIK in human A-375 cells at 0.5 uM by KiNativ Profiling analysis relative to control
Method in brief: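 Live A375 melanoma cells were treated with compound at 5 or 0.5 μM. The cells were then lysed, and the lysates were labeled with a lysine-reactive ATP or ADP-biotin acyl probe (KiNativ). Inhibition is the compound's protection of each kinase labeling-site peptide from probe labeling, relative to untreated control.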

[9] = target: TRAF2 and NCK-interacting protein kinase (Homo sapiens) (UniProt Q9UKE5); experiment: Inhibition of ZC2/TNIK Lys2 labeling site in human A-375 cells at 0.5 uM by KiNativ Profiling analysis relative to control
[10] = target: T1, Serine/threonine-protein kinase 3 (Homo sapiens) (UniProt Q13188); experiment: Inhibition of MST2 Lys1 labeling site in human A-375 cells at 0.05 uM by KiNativ Profiling analysis relative to control
T1 sequence (whole entry): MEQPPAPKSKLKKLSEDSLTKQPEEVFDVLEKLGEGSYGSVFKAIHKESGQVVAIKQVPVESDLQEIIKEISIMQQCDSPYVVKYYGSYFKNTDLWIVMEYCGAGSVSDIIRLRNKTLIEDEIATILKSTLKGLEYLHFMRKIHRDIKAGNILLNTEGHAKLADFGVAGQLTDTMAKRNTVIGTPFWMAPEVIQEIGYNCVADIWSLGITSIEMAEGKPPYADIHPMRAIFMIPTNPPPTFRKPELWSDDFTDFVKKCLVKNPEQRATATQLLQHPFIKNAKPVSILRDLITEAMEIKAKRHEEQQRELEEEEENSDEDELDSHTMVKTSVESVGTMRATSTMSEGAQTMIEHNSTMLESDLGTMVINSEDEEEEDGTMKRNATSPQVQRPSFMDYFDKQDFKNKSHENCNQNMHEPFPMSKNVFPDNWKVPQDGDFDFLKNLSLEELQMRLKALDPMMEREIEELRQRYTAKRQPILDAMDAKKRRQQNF

[11] = target: T2, Kinase suppressor of Ras 1 (Homo sapiens) (UniProt Q8IVT5); experiment: Inhibition of KSR1 ACT labeling site harbouring SKNVFYDNGK in human A-375 cells at 5 uM by KiNativ Profiling analysis relative to control
T2 sequence (whole entry): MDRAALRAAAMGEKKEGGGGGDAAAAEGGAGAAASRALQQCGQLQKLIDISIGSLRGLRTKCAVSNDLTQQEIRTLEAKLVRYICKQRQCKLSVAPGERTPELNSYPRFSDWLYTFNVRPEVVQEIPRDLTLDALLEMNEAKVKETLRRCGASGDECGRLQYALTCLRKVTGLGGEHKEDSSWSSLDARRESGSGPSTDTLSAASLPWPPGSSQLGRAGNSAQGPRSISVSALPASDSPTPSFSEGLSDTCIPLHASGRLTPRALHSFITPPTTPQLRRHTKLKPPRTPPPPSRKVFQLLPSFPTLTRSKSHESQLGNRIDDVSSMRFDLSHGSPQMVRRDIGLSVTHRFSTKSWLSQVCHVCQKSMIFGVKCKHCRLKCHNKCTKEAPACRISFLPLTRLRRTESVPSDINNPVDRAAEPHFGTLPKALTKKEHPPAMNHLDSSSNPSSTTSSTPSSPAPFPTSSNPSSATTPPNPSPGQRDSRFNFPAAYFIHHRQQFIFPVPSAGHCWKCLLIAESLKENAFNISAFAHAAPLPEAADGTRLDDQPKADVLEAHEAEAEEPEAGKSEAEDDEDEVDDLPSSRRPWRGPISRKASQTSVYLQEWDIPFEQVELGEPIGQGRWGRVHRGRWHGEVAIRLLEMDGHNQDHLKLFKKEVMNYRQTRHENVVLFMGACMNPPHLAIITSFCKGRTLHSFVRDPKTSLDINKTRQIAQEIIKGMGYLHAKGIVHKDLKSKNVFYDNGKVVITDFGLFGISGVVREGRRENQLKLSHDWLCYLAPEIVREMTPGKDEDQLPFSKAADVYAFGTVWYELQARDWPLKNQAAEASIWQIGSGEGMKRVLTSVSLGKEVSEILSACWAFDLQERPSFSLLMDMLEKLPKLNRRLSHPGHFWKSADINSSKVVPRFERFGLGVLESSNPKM

[12] = target: Tyrosine-protein kinase ABL1 (Homo sapiens, UniProt P00519); experiment: Inhibition of ABL ACT labeling site in human A-375 cells at 0.5 uM by KiNativ Profiling analysis relative to control
Method in brief: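 Intact A375 melanoma cells were treated with compound at 5 or 0.5 μM, then lysed. Lysate kinases were labeled with a lysine-reactive ATP or ADP-biotin probe (KiNativ). Inhibition is read as protection of each kinase labeling site from probe labeling.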

[13] = target: Ribosomal protein S6 kinase alpha-3 (Homo sapiens) (UniProt P51812); experiment: Inhibition of RSK2 domain2 Lys2 labeling site in human A-375 cells at 5 uM by KiNativ Profiling analysis relative to control
Method in brief: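 Live A375 melanoma cells treated with compound at 5 or 0.5 μM, then lysed. Lysate kinases were labeled with a lysine-reactive ATP or ADP-biotin probe. Inhibition was read as protection of labeling sites from the probe.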

[14] = target: RAF proto-oncogene serine/threonine-protein kinase (Homo sapiens, UniProt P04049); experiment: Inhibition of RAF1 Lys2 labeling site in human A-375 cells at 0.5 uM by KiNativ Profiling analysis relative to control
RAF proto-oncogene serine/threonine-protein kinase, sequence (P04049 whole entry): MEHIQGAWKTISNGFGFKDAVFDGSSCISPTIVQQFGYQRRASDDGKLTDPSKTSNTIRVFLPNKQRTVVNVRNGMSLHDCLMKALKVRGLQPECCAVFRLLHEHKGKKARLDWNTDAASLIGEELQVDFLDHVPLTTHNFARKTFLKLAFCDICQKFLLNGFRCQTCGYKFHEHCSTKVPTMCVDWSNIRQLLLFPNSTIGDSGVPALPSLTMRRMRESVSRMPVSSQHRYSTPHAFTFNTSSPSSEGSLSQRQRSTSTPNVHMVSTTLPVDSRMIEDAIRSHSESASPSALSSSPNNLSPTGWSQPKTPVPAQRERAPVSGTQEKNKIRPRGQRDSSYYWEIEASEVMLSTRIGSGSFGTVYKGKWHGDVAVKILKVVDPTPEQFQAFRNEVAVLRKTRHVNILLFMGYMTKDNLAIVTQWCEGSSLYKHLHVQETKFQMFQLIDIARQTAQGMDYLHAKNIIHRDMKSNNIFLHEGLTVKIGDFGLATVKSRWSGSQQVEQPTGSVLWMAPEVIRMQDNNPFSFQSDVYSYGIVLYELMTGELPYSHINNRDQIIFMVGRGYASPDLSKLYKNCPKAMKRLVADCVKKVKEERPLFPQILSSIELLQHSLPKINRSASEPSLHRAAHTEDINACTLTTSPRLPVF

Row | Structure (SMILES) | inhibition [1] [%] | inhibition [2] [%] | inhibition [3] [%] | inhibition [4] [%] | inhibition [5] [%] | inhibition [6] [%] | inhibition [7] [%] | inhibition [8] [%] | inhibition [9] [%] | inhibition [10] [%] | inhibition [11] [%] | inhibition [12] [%] | inhibition [13] [%] | inhibition [14] [%]
1 | CCN1CCN(Cc2ccc(NC(=O)c3ccc(C)c(Oc4ccnc5[nH]ccc45)c3)cc2C(F)(F)F)CC1 | 13.6 | 7.8 | 16.2 | -0.7 | 36.5 | -3.5 | 32.6 | 13.7 | 70.8 | -6.5 | 32.1 | > 98 | 14.4 | 79.2
2 | CCN1CCN(Cc2ccc(NC(=O)c3ccc(C)c(/C=C/c4cnc5[nH]ccc5c4OC)c3)cc2C(F)(F)F)CC1 | 8 | 10.7 | 12.7 | 9.1 | 72.6 | 7.1 | 19.5 | 6.3 | 48.1 | 9.2 | 12.2 | > 98 | 23.7 | 82.6
